Measured values: ChEMBL document CHEMBL4229342, “Synthesis of novel proxyphylline derivatives with dual Anti-Candida albicans and anticancer activity” (Eur J Med Chem, 2018)

Assays:
Type in all cases: functional
Candida albicans [1] = experiment: Growth inhibition of Candida albicans ATCC 90028 at 0.0313 ug/ml incubated for 4 hrs at 35 degC by broth microdilution method relative to control; settings: ATCC 90028, 4 h, read-out: GI
Candida albicans [2] = experiment: Fungicidal activity against Candida albicans ATCC 90028 assessed as log reduction in cell viability at 16 ug/ml after 48 hrs at 35 degC
Procedure, shortened: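 MFC assay on C. albicans ATCC 90028 following M27-A3, at the molar equivalent of 16 µg/mL. CFU of treated cells were compared with CFU of the untreated inoculum. Activity is given as lg R = lg CFU/mL control − lg CFU/mL treated, and lg R ≥3 was defined as fungicidal. Values are means of two independent experiments.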

Candida albicans [3] = experiment: Growth inhibition of Candida albicans ATCC 90028 at 16 ug/ml incubated for 18 hrs at 35 degC by broth microdilution method relative to control; settings: ATCC 90028, 18 h, read-out: GI
CCRF-CEM [4] = experiment: Antiproliferative activity against human CCRF-CEM cells assessed as cell viability at 50 uM after 72 hrs by MTT assay; settings: read-out: Activity
Procedure, shortened: (§1)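 MTT viability assay in CCRF-CEM and MCF-7 cells after 72 h exposure at 25, 50, 100 and 200 µM. Results are relative to control cells without inhibitor in 0.5% DMSO. Done in triplicate; values are means ± SD of three independent experiments.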

Candida albicans [5] = experiment: Growth inhibition of Candida albicans ATCC 90028 at 0.125 ug/ml incubated for 4 hrs at 35 degC by broth microdilution method relative to control; settings: ATCC 90028, 4 h, read-out: GI
Candida albicans [6] = experiment: Growth inhibition of Candida albicans ATCC 90028 at 1 ug/ml incubated for 18 hrs at 35 degC by broth microdilution method relative to control; settings: ATCC 90028, 18 h, read-out: GI
Candida albicans [7] = experiment: Growth inhibition of Candida albicans ATCC 90028 at 8 ug/ml incubated for 48 hrs at 35 degC by broth microdilution method relative to control; settings: ATCC 90028, 48 h, read-out: GI
Candida albicans [8] = experiment: Growth inhibition of Candida albicans ATCC 90028 at 0.125 ug/ml incubated for 18 hrs at 35 degC by broth microdilution method relative to control; settings: ATCC 90028, 18 h, read-out: GI
Candida albicans [9] = experiment: Growth inhibition of Candida albicans ATCC 90028 at 2 ug/ml incubated for 4 hrs at 35 degC by broth microdilution method relative to control; settings: ATCC 90028, 4 h, read-out: GI
MCF7 [10] = experiment: Antiproliferative activity against human MCF7 cells assessed as cell viability at 50 uM after 72 hrs by MTT assay; settings: MCF7, 72 h, read-out: Activity; procedure, shortened: as §1
MCF7 [11] = experiment: Antiproliferative activity against human MCF7 cells assessed as cell viability at 200 uM after 72 hrs by MTT assay; settings: MCF7, 72 h, read-out: Activity; procedure, shortened: as §1
Candida albicans [12] = experiment: Growth inhibition of Candida albicans ATCC 90028 at 0.0625 ug/ml incubated for 18 hrs at 35 degC by broth microdilution method relative to control; settings: ATCC 90028, 18 h, read-out: GI
Candida albicans [13] = experiment: Growth inhibition of Candida albicans ATCC 90028 at 0.5 ug/ml incubated for 18 hrs at 35 degC by broth microdilution method relative to control; settings: ATCC 90028, 18 h, read-out: GI
Candida albicans [14] = experiment: Growth inhibition of Candida albicans ATCC 90028 at 0.0313 ug/ml incubated for 18 hrs at 35 degC by broth microdilution method relative to control; settings: ATCC 90028, 18 h, read-out: GI
Candida albicans [15] = experiment: Growth inhibition of Candida albicans ATCC 90028 at 0.5 ug/ml incubated for 4 hrs at 35 degC by broth microdilution method relative to control; settings: ATCC 90028, 4 h, read-out: GI
MCF7 [16] = experiment: Antiproliferative activity against human MCF7 cells assessed as cell viability at 100 uM after 72 hrs by MTT assay; settings: MCF7, 72 h, read-out: Activity; procedure, shortened: as §1
Candida albicans [17] = experiment: Growth inhibition of Candida albicans ATCC 90028 at 0.0625 ug/ml incubated for 4 hrs at 35 degC by broth microdilution method relative to control; settings: ATCC 90028, 4 h, read-out: GI
CCRF-CEM [18] = experiment: Antiproliferative activity against human CCRF-CEM cells assessed as cell viability at 200 uM after 72 hrs by MTT assay; settings: read-out: Activity; procedure, shortened: as §1
CCRF-CEM [19] = experiment: Antiproliferative activity against human CCRF-CEM cells assessed as cell viability at 25 uM after 72 hrs by MTT assay; settings: read-out: Activity; procedure, shortened: as §1
Candida albicans [20] = experiment: Growth inhibition of Candida albicans ATCC 90028 at 8 ug/ml incubated for 18 hrs at 35 degC by broth microdilution method relative to control; settings: ATCC 90028, 18 h, read-out: GI
MCF7 [21] = experiment: Antiproliferative activity against human MCF7 cells assessed as cell viability at 25 uM after 72 hrs by MTT assay; settings: MCF7, 72 h, read-out: Activity; procedure, shortened: as §1
Candida albicans [22] = experiment: Growth inhibition of Candida albicans ATCC 90028 at 0.25 ug/ml incubated for 18 hrs at 35 degC by broth microdilution method relative to control; settings: ATCC 90028, 18 h, read-out: GI
Candida albicans [23] = experiment: Growth inhibition of Candida albicans ATCC 90028 at 4 ug/ml incubated for 18 hrs at 35 degC by broth microdilution method relative to control; settings: ATCC 90028, 18 h, read-out: GI
Candida albicans [24] = experiment: Growth inhibition of Candida albicans ATCC 90028 at 2 ug/ml incubated for 18 hrs at 35 degC by broth microdilution method relative to control; settings: ATCC 90028, 18 h, read-out: GI
Candida albicans [25] = experiment: Growth inhibition of Candida albicans ATCC 90028 at 1 ug/ml incubated for 4 hrs at 35 degC by broth microdilution method relative to control; settings: ATCC 90028, 4 h, read-out: GI
CCRF-CEM [26] = experiment: Antiproliferative activity against human CCRF-CEM cells assessed as cell viability at 100 uM after 72 hrs by MTT assay; settings: read-out: Activity; procedure, shortened: as §1
Candida albicans [27] = experiment: Growth inhibition of Candida albicans ATCC 90028 at 0.25 ug/ml incubated for 4 hrs at 35 degC by broth microdilution method relative to control; settings: ATCC 90028, 4 h, read-out: GI
Candida albicans [28] = experiment: Growth inhibition of Candida albicans ATCC 90028 at 16 ug/ml incubated for 48 hrs at 35 degC by broth microdilution method relative to control; settings: ATCC 90028, 48 h, read-out: GI
Candida albicans [29] = experiment: Growth inhibition of Candida albicans ATCC 90028 at 8 ug/ml incubated for 4 hrs at 35 degC by broth microdilution method relative to control; settings: ATCC 90028, 4 h, read-out: GI

CC(Cn1cnc2c1c(=O)n(C)c(=O)n2C)OC(=O)Sc1ccccc1 (configuration not stated)
inhibition of growth at 0.0313 µg/mL (Candida albicans [1]): 99.3% | log(activity) (Candida albicans [2]): 0.1 | inhibition of growth at 16 µg/mL (Candida albicans [3]): 99.8% | viability at 50 µM (CCRF-CEM [4]): 37.1% | inhibition of growth at 0.125 µg/mL (Candida albicans [5]): 99.1% | inhibition of growth at 1 µg/mL (Candida albicans [6]): 99.9% | inhibition of growth at 8 µg/mL (Candida albicans [7]): 99.2% | inhibition of growth at 0.125 µg/mL (Candida albicans [8]): 99.5% | inhibition of growth at 2 µg/mL (Candida albicans [9]): 99.3% | viability at 50 µM (MCF7 [10]): 81.9% | viability at 200 µM (MCF7 [11]): 43.1% | inhibition of growth at 0.0625 µg/mL (Candida albicans [12]): 99.7% | inhibition of growth at 0.5 µg/mL (Candida albicans [13]): 99.9% | inhibition of growth at 0.0313 µg/mL (Candida albicans [14]): 99.8% | inhibition of growth at 0.5 µg/mL (Candida albicans [15]): 99.4% | viability at 100 µM (MCF7 [16]): 69.9% | inhibition of growth at 0.0625 µg/mL (Candida albicans [17]): 99.1% | viability at 200 µM (CCRF-CEM [18]): 0.5% | viability at 25 µM (CCRF-CEM [19]): 53.9% | inhibition of growth at 8 µg/mL (Candida albicans [20]): 100% | viability at 25 µM (MCF7 [21]): 86.8% | inhibition of growth at 0.25 µg/mL (Candida albicans [22]): 100% | inhibition of growth at 4 µg/mL (Candida albicans [23]): 99.8% | inhibition of growth at 2 µg/mL (Candida albicans [24]): 100% | inhibition of growth at 1 µg/mL (Candida albicans [25]): 99.5% | viability at 100 µM (CCRF-CEM [26]): 14.5% | inhibition of growth at 0.25 µg/mL (Candida albicans [27]): 99.5% | inhibition of growth at 16 µg/mL (Candida albicans [28]): 99.5% | inhibition of growth at 8 µg/mL (Candida albicans [29]): 99.5%

CC(Cn1cnc2c1c(=O)n(C)c(=O)n2C)OC(=O)N1c2ccccc2Sc2ccccc21 (configuration not stated)
inhibition of growth at 0.0313 µg/mL (Candida albicans [1]): 99.3% | log(activity) (Candida albicans [2]): 0.3 | inhibition of growth at 16 µg/mL (Candida albicans [3]): 100% | viability at 50 µM (CCRF-CEM [4]): 77.4% | inhibition of growth at 0.125 µg/mL (Candida albicans [5]): 99.2% | inhibition of growth at 1 µg/mL (Candida albicans [6]): 99.8% | inhibition of growth at 8 µg/mL (Candida albicans [7]): 99.2% | inhibition of growth at 0.125 µg/mL (Candida albicans [8]): 99.9% | inhibition of growth at 2 µg/mL (Candida albicans [9]): 99.2% | viability at 50 µM (MCF7 [10]): 89.9% | viability at 200 µM (MCF7 [11]): 37% | inhibition of growth at 0.0625 µg/mL (Candida albicans [12]): 99.9% | inhibition of growth at 0.5 µg/mL (Candida albicans [13]): 99.8% | inhibition of growth at 0.0313 µg/mL (Candida albicans [14]): 100% | inhibition of growth at 0.5 µg/mL (Candida albicans [15]): 99.5% | viability at 100 µM (MCF7 [16]): 73.4% | inhibition of growth at 0.0625 µg/mL (Candida albicans [17]): 99.2% | viability at 200 µM (CCRF-CEM [18]): 47.1% | viability at 25 µM (CCRF-CEM [19]): 105% | inhibition of growth at 8 µg/mL (Candida albicans [20]): 99.7% | viability at 25 µM (MCF7 [21]): 90.5% | inhibition of growth at 0.25 µg/mL (Candida albicans [22]): 100% | inhibition of growth at 4 µg/mL (Candida albicans [23]): 99.9% | inhibition of growth at 2 µg/mL (Candida albicans [24]): 99.8% | inhibition of growth at 1 µg/mL (Candida albicans [25]): 99% | viability at 100 µM (CCRF-CEM [26]): 33.8% | inhibition of growth at 0.25 µg/mL (Candida albicans [27]): 99.5% | inhibition of growth at 16 µg/mL (Candida albicans [28]): 99.2% | inhibition of growth at 8 µg/mL (Candida albicans [29]): 99.5%

COC(C(=O)OC(C)Cn1cnc2c1c(=O)n(C)c(=O)n2C)c1ccc2ccccc2c1 (configuration not stated)
inhibition of growth at 0.0313 µg/mL (Candida albicans [1]): 99.1% | log(activity) (Candida albicans [2]): 0.4 | inhibition of growth at 16 µg/mL (Candida albicans [3]): 99.2% | viability at 50 µM (CCRF-CEM [4]): 28.2% | inhibition of growth at 0.125 µg/mL (Candida albicans [5]): 99% | inhibition of growth at 1 µg/mL (Candida albicans [6]): 99.1% | inhibition of growth at 8 µg/mL (Candida albicans [7]): 99% | inhibition of growth at 0.125 µg/mL (Candida albicans [8]): 99.1% | inhibition of growth at 2 µg/mL (Candida albicans [9]): 99.1% | viability at 50 µM (MCF7 [10]): 86.3% | viability at 200 µM (MCF7 [11]): 68.8% | inhibition of growth at 0.0625 µg/mL (Candida albicans [12]): 99.1% | inhibition of growth at 0.5 µg/mL (Candida albicans [13]): 99.2% | inhibition of growth at 0.0313 µg/mL (Candida albicans [14]): 99% | inhibition of growth at 0.5 µg/mL (Candida albicans [15]): 99.1% | viability at 100 µM (MCF7 [16]): 83.7% | inhibition of growth at 0.0625 µg/mL (Candida albicans [17]): 99.1% | viability at 200 µM (CCRF-CEM [18]): 15% | viability at 25 µM (CCRF-CEM [19]): 84.7% | inhibition of growth at 8 µg/mL (Candida albicans [20]): 99% | viability at 25 µM (MCF7 [21]): 93.5% | inhibition of growth at 0.25 µg/mL (Candida albicans [22]): 99% | inhibition of growth at 4 µg/mL (Candida albicans [23]): 99% | inhibition of growth at 2 µg/mL (Candida albicans [24]): 99% | inhibition of growth at 1 µg/mL (Candida albicans [25]): 99% | viability at 100 µM (CCRF-CEM [26]): 27.6% | inhibition of growth at 0.25 µg/mL (Candida albicans [27]): 99.1% | inhibition of growth at 16 µg/mL (Candida albicans [28]): 99% | inhibition of growth at 8 µg/mL (Candida albicans [29]): 99%
